We go through 19 compounds from ChEMBL document CHEMBL5252539, “In vitro biological evaluation of new antimycobacterial salicylanilide-tuftsin conjugates” (Eur J Med Chem, 2017).

SMILES strings stand for the structures. Calls of active or inactive are those of the source. The calls are words filed in the database; no cut-off is given here. *1 amine or outer side, *2 acyl side, *3 side chain or, on linkers, in order; H or OH if unused. Where a SMILES comes first, the peptide text is derived from it. [ ]: non-standard residue; d: D form. The star is where a group is joined. X4 = O=C(Nc1ccc(C(F)(F)F)cc1)c1cc(/C=N\OCC(=O)*)ccc1O; X2 = C/C(=N\OCC(=O)*)c1ccc(NC(=O)c2cc(Br)ccc2O)cc1; X1 = C/C(=N\OCC(=O)[*:2])c1ccc(N[*:1])cc1; Benzoyl(5-Br-2-OH) = O=C(c1cc(Br)ccc1O)*; Palmitoyl = CCCCCCCCCCCCCCCC(=O)*; Decanoyl = CCCCCCCCCC(=O)*; X3 = O=C(c1cc(Cl)ccc1O)*; Butyryl = CCCC(=O)*

This test concerns Mycobacterium tuberculosis. Kind of test: Antimycobacterial activity against isoniazid and rifampicin resistant Mycobacterium tuberculosis A8 ATCC 35822 assessed as reduction in colony forming unit after 28 days by serial dilution method. Format: functional, organism-based. To be noted: time 28.0 day. In a few lines: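 After the 4-week MIC incubation in Sula semisynthetic medium (pH 6.5), growth inhibition confirmed by plating on Löwenstein-Jensen solid medium and counting colony forming units.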
On to `C/C(=N\OCC(=O)NCC(=O)N[C@@H](Cc1ccccc1)C(=O)N[C@@H](CC(C)C)C(=O)NCC(=O)N[C@H](C(=O)N[C@@H](CCCCN)C(=O)N1CCC[C@@H]1C(=O)N1CCC[C@H]1C(=O)N[C@H](CCCNC(=N)N)C(=O)O)[C@@H](C)O)c1ccc(NC(=O)c2cc(Br)ccc2O)cc1`, for which the result was Active. The result for `CCCC(=O)NCCCC[C@H](NC(=O)[C@@H]1CCCN1C(=O)[C@H](CCCCN)NC(=O)[C@@H](NC(=O)CO/N=C(\C)c1ccc(NC(=O)c2cc(Br)ccc2O)cc1)[C@@H](C)O)C(=O)NCC(=O)N[C@H](C(=O)N[C@@H](CCCCN)C(=O)N1CCC[C@H]1C(=O)N[C@@H](CCCCN)C(=O)NCC(=O)N[C@H](C(=O)N[C@@H](CCCCN)C(=O)N1CCC[C@H]1C(=O)N[C@@H](CCCCN)C(=O)NCC(=O)N[C@H](C(=O)N[C@@H](CCCCN)C(=O)N1CCC[C@H]1C(=O)N[C@@H](CCCCN)C(=O)NCC(N)=O)[C@@H](C)O)[C@@H](C)O)[C@@H](C)O` ({Benzoyl(5-Br-2-OH)}-[X1]TKPK(Butyryl)GTKPKGTKPKGTKPKG-NH2) reads “Active”. The result for `C/C(=N\OCC(=O)NCCCC[C@H](NC(=O)[C@@H]1CCCN1C(=O)[C@H](CCCCN)NC(=O)[C@@H](NC(=O)CO/N=C(\C)c1ccc(NC(=O)c2cc(Br)ccc2O)cc1)[C@@H](C)O)C(=O)NCC(=O)N[C@H](C(=O)N[C@@H](CCCCN)C(=O)N1CCC[C@H]1C(=O)N[C@@H](CCCCN)C(=O)NCC(=O)N[C@H](C(=O)N[C@@H](CCCCN)C(=O)N1CCC[C@H]1C(=O)N[C@@H](CCCCN)C(=O)NCC(=O)N[C@H](C(=O)N[C@@H](CCCCN)C(=O)N1CCC[C@H]1C(=O)N[C@@H](CCCCN)C(=O)NCC(N)=O)[C@@H](C)O)[C@@H](C)O)[C@@H](C)O)c1ccc(NC(=O)c2cc(Br)ccc2O)cc1` ({Benzoyl(5-Br-2-OH)}-[X1]TKPK(X2)GTKPKGTKPKGTKPKG-NH2) reads “Active”; that for `C/C(=N\OCC(=O)NCC(=O)O)c1ccc(NC(=O)c2cc(Br)ccc2O)cc1`, “Active”; that for `C/C(=N\OCC(=O)N[C@H](C(=O)O)[C@@H](C)O)c1ccc(NC(=O)c2cc(Br)ccc2O)cc1`, “Active”.

Turning to `CCCCCCCCCCCCCCCC(=O)NCCCC[C@H](NC(=O)[C@@H]1CCCN1C(=O)[C@H](CCCCN)NC(=O)[C@@H](NC(=O)CO/N=C(\C)c1ccc(NC(=O)c2cc(Br)ccc2O)cc1)[C@@H](C)O)C(=O)NCC(N)=O` ({Benzoyl(5-Br-2-OH)}-[X1]TKPK(Palmitoyl)G-NH2), the result was Active. The result for `C[C@@H](O)[C@H](NC(=O)CNC(=O)[C@H](CCCCN)NC(=O)[C@@H]1CCCN1C(=O)[C@H](CCCCN)NC(=O)[C@@H](NC(=O)CNC(=O)[C@H](CCCCN)NC(=O)[C@@H]1CCCN1C(=O)[C@H](CCCCN)NC(=O)[C@@H](NC(=O)CNC(=O)[C@H](CCCCN)NC(=O)[C@@H]1CCCN1C(=O)[C@H](CCCCN)NC(=O)[C@@H](NC(=O)CO/N=C\c1ccc(O)c(C(=O)Nc2ccc(C(F)(F)F)cc2)c1)[C@@H](C)O)[C@@H](C)O)[C@@H](C)O)C(=O)N[C@@H](CCCCN)C(=O)N1CCC[C@H]1C(=O)N[C@@H](CCCCN)C(=O)NCC(N)=O` (X4-TKPKGTKPKGTKPKGTKPKG-NH2) reads “Active”. The result for `C/C(=N\OCC(=O)NCCCC[C@H](NC(=O)[C@@H]1CCCN1C(=O)[C@H](CCCCN)NC(=O)[C@@H](NC(=O)CNC(=O)[C@H](CCCCNC(=O)CO/N=C(\C)c1ccc(NC(=O)c2cc(Br)ccc2O)cc1)NC(=O)[C@@H]1CCCN1C(=O)[C@H](CCCCN)NC(=O)[C@@H](NC(=O)[C@H](CCCNC(=N)N)NC(=O)[C@@H]1CCCN1C(=O)[C@H](CCCCN)NC(=O)[C@@H](N)[C@@H](C)O)[C@@H](C)O)[C@@H](C)O)C(=O)NCC(=O)O)c1ccc(NC(=O)c2cc(Br)ccc2O)cc1` (H-TKPRTKPK(X2)GTKPK(X2)G-OH) reads “Active”. The result for `CCCCCCCCCCCCCCCC(=O)NCCCC[C@H](NC(=O)[C@@H]1CCCN1C(=O)[C@H](CCCCN)NC(=O)[C@@H](NC(=O)CO/N=C(\C)c1ccc(NC(=O)c2cc(Br)ccc2O)cc1)[C@@H](C)O)C(=O)NCC(=O)N[C@H](C(=O)N[C@@H](CCCCN)C(=O)N1CCC[C@H]1C(=O)N[C@@H](CCCCN)C(=O)NCC(=O)N[C@H](C(=O)N[C@@H](CCCCN)C(=O)N1CCC[C@H]1C(=O)N[C@@H](CCCCN)C(=O)NCC(=O)N[C@H](C(=O)N[C@@H](CCCCN)C(=O)N1CCC[C@H]1C(=O)N[C@@H](CCCCN)C(=O)NCC(N)=O)[C@@H](C)O)[C@@H](C)O)[C@@H](C)O` ({Benzoyl(5-Br-2-OH)}-[X1]TKPK(Palmitoyl)GTKPKGTKPKGTKPKG-NH2) reads “Active”; that for `C/C(=N\OCC(=O)N[C@H](C(=O)N[C@@H](CCCCN)C(=O)N1CCC[C@H]1C(=O)N[C@@H](CCCCN)C(=O)NCC(=O)N[C@H](C(=O)N[C@@H](CCCCN)C(=O)N1CCC[C@H]1C(=O)N[C@@H](CCCCN)C(=O)NCC(=O)N[C@H](C(=O)N[C@@H](CCCCN)C(=O)N1CCC[C@H]1C(=O)N[C@@H](CCCCN)C(=O)NCC(=O)N[C@H](C(=O)N[C@@H](CCCCN)C(=O)N1CCC[C@H]1C(=O)N[C@@H](CCCCN)C(=O)NCC(N)=O)[C@@H](C)O)[C@@H](C)O)[C@@H](C)O)[C@@H](C)O)c1ccc(NC(=O)c2cc(Cl)ccc2O)cc1` (X3-[X1]TKPKGTKPKGTKPKGTKPKG-NH2), “Active”; that for `CCCCCCCCCCCCCCCC(=O)NCCCC[C@H](NC(=O)[C@@H]1CCCN1C(=O)[C@H](CCCCN)NC(=O)[C@@H](NC(=O)CO/N=C(\C)c1ccc(NC(=O)c2cc(Cl)ccc2O)cc1)[C@@H](C)O)C(=O)NCC(=O)N[C@H](C(=O)N[C@@H](CCCCN)C(=O)N1CCC[C@H]1C(=O)N[C@@H](CCCCN)C(=O)NCC(=O)N[C@H](C(=O)N[C@@H](CCCCN)C(=O)N1CCC[C@H]1C(=O)N[C@@H](CCCCN)C(=O)NCC(=O)N[C@H](C(=O)N[C@@H](CCCCN)C(=O)N1CCC[C@H]1C(=O)N[C@@H](CCCCN)C(=O)NCC(N)=O)[C@@H](C)O)[C@@H](C)O)[C@@H](C)O` (X3-[X1]TKPK(Palmitoyl)GTKPKGTKPKGTKPKG-NH2), “Active”. Turning to `C/C(=N\OCC(=O)N[C@H](C(=O)N[C@@H](CCCCN)C(=O)N1CCC[C@H]1C(=O)N[C@@H](CCCCN)C(=O)NCC(=O)N[C@H](C(=O)N[C@@H](CCCCN)C(=O)N1CCC[C@H]1C(=O)N[C@@H](CCCCN)C(=O)NCC(=O)N[C@H](C(=O)N[C@@H](CCCCN)C(=O)N1CCC[C@H]1C(=O)N[C@@H](CCCCN)C(=O)NCC(=O)N[C@H](C(=O)N[C@@H](CCCCN)C(=O)N1CCC[C@H]1C(=O)N[C@@H](CCCCN)C(=O)NCC(N)=O)[C@@H](C)O)[C@@H](C)O)[C@@H](C)O)[C@@H](C)O)c1ccc(NC(=O)c2cc(Br)ccc2O)cc1` ({Benzoyl(5-Br-2-OH)}-[X1]TKPKGTKPKGTKPKGTKPKG-NH2), the outcome was Active.

Regarding `CCCCCCCCCCCCCCCC(=O)NCCCC[C@H](NC(=O)[C@@H]1CCCN1C(=O)[C@H](CCCCN)NC(=O)[C@@H](NC(=O)CNC(=O)[C@H](CCCCN)NC(=O)[C@@H]1CCCN1C(=O)[C@H](CCCCN)NC(=O)[C@@H](NC(=O)CNC(=O)[C@H](CCCCN)NC(=O)[C@@H]1CCCN1C(=O)[C@H](CCCCN)NC(=O)[C@@H](NC(=O)CO/N=C(\C)c1ccc(NC(=O)c2cc(Br)ccc2O)cc1)[C@@H](C)O)[C@@H](C)O)[C@@H](C)O)C(=O)NCC(=O)N[C@H](C(=O)N[C@@H](CCCCN)C(=O)N1CCC[C@H]1C(=O)N[C@@H](CCCCN)C(=O)NCC(N)=O)[C@@H](C)O` ({Benzoyl(5-Br-2-OH)}-[X1]TKPKGTKPKGTKPK(Palmitoyl)GTKPKG-NH2), the outcome was Active. The result for `C/C(=N\OCC(=O)NCC(=O)N[C@@H](Cc1ccccc1)C(=O)N[C@@H](CC(C)C)C(=O)NCC(=O)N[C@H](C(=O)N[C@@H](CCCCN)C(=O)N1CCC[C@@H]1C(=O)N[C@H](CCCNC(=N)N)C(=O)O)[C@@H](C)O)c1ccc(NC(=O)c2cc(Br)ccc2O)cc1` reads “Active”; that for `CCCCCCCCCC(=O)NCCCC[C@H](NC(=O)[C@@H]1CCCN1C(=O)[C@H](CCCCN)NC(=O)[C@@H](NC(=O)CO/N=C(\C)c1ccc(NC(=O)c2cc(Br)ccc2O)cc1)[C@@H](C)O)C(=O)NCC(=O)N[C@H](C(=O)N[C@@H](CCCCN)C(=O)N1CCC[C@H]1C(=O)N[C@@H](CCCCN)C(=O)NCC(=O)N[C@H](C(=O)N[C@@H](CCCCN)C(=O)N1CCC[C@H]1C(=O)N[C@@H](CCCCN)C(=O)NCC(=O)N[C@H](C(=O)N[C@@H](CCCCN)C(=O)N1CCC[C@H]1C(=O)N[C@@H](CCCCN)C(=O)NCC(N)=O)[C@@H](C)O)[C@@H](C)O)[C@@H](C)O` ({Benzoyl(5-Br-2-OH)}-[X1]TKPK(Decanoyl)GTKPKGTKPKGTKPKG-NH2), “Active”. The result for `C/C(=N\OCC(=O)NCC(=O)N[C@@H](Cc1ccccc1)C(=O)N[C@@H](CC(C)C)C(=O)NCC(=O)N[C@H](C(=O)N[C@@H](CCCCN)C(=O)N1CCC[C@@H]1C(=O)N[C@H](CCCCN)C(=O)NCC(=O)N[C@@H](C(=O)N[C@H](CCCCN)C(=O)N1CCC[C@H]1C(=O)N[C@H](CCCCN)C(=O)NCC(=O)N[C@@H](C(=O)N[C@@H](CCCCN)C(=O)N1CCC[C@@H]1C(=O)N[C@H](CCCCN)C(=O)NCC(=O)N[C@@H](C(=O)N[C@H](CCCCN)C(=O)N1CCC[C@H]1C(=O)N[C@H](CCCCN)C(=O)NCC(N)=O)[C@H](C)O)[C@H](C)O)[C@H](C)O)[C@@H](C)O)c1ccc(NC(=O)c2cc(Br)ccc2O)cc1` reads “Active”; that for `C/C(=N\OCC(=O)N[C@H](C(=O)N[C@@H](CCCCN)C(=O)N1CCC[C@H]1C(=O)N[C@@H](CCCCN)C(=O)NCC(=O)N[C@H](C(=O)N[C@@H](CCCCN)C(=O)N1CCC[C@H]1C(=O)N[C@@H](CCCCN)C(=O)NCC(N)=O)[C@@H](C)O)[C@@H](C)O)c1ccc(NC(=O)c2cc(Br)ccc2O)cc1` ({Benzoyl(5-Br-2-OH)}-[X1]TKPKGTKPKG-NH2), “Active”; that for `C/C(=N\OCC(=O)N[C@H](C(=O)N[C@@H](CCCCN)C(=O)N1CCC[C@H]1C(=O)N1CCC[C@@H]1C(=O)N[C@H](CCCNC(=N)N)C(=O)O)[C@@H](C)O)c1ccc(NC(=O)c2cc(Br)ccc2O)cc1`, “Active”.

Turning to `CCCCCCCCCC(=O)NCCCC[C@H](NC(=O)[C@@H]1CCCN1C(=O)[C@H](CCCCN)NC(=O)[C@@H](NC(=O)CO/N=C(\C)c1ccc(NC(=O)c2cc(Br)ccc2O)cc1)[C@@H](C)O)C(=O)NCC(N)=O` ({Benzoyl(5-Br-2-OH)}-[X1]TKPK(Decanoyl)G-NH2), the outcome was Active.
